Data reported in ChEMBL document CHEMBL3421623 (J Med Chem, 2015).
pEC50, pIC50, pKi: −log10 of the molar value.

Columns and labels:
[1] = biological target: T1, Estrogen receptor beta (Homo sapiens, UniProt Q92731); assay: Displacement of fluorescein-labeled ES2 from human recombinant ERbeta receptor after 2 hrs by fluorescence polarization assay
Procedure, shortened: (§1)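 Fluorescence polarization competition. Compound in methanol or DMSO mixed with ES2 screening buffer (100 mM potassium phosphate, 100 μg/mL BGG, 0.02% NaN₃). Preformed complex added to final 9 nM ES2 with 30 nM ER-α or 20 nM ER-β. Polarization expressed as % of vehicle control; EC50 from one-site competition fit.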

[2] = biological target: T2, Aromatase (Homo sapiens, UniProt P11511); assay: Inhibition of human recombinant aromatase using 7-methoxy-trifluoromethylcoumarin as substrate assessed as formation of fluorescent metabolite after 30 mins by fluorescence assay; conditions: for inhibition (INH): human, 0.5 h
T2 sequence (P11511 whole entry): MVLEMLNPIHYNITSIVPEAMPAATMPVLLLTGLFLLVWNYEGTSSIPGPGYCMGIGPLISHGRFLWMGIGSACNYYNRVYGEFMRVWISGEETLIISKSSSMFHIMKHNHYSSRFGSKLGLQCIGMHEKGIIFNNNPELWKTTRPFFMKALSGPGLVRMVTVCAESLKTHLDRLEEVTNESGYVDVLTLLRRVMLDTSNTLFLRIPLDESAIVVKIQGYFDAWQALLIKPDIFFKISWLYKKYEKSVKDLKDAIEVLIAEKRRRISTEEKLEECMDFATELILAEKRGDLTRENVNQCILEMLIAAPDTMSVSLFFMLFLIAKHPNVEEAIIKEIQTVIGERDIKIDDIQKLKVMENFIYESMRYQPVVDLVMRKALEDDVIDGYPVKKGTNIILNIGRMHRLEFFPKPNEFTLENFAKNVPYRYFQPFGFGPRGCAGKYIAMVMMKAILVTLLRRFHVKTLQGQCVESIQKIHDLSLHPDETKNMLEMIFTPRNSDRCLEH
Procedure, shortened: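 Recombinant human CYP19 with MFC substrate, converted to fluorescent HFC, in 0.1 M potassium phosphate pH 7.4. NADPH-regenerating mix (NADP⁺, MgCl₂, glucose-6-phosphate, G6PDH); compound prewarmed 10 min at 37 °C, then 30 min reaction stopped with Tris base in acetonitrile. Activity as % of vehicle control; IC50 from one-site competition fit; Ki from Lineweaver–Burk data by nonlinear regression.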

[3] = biological target: T3, Estrogen receptor (Homo sapiens, UniProt P03372); assay: Displacement of fluorescein-labeled ES2 from human recombinant ERalpha receptor after 2 hrs by fluorescence polarization assay; procedure, shortened: as §1
T3 sequence (P03372 whole entry): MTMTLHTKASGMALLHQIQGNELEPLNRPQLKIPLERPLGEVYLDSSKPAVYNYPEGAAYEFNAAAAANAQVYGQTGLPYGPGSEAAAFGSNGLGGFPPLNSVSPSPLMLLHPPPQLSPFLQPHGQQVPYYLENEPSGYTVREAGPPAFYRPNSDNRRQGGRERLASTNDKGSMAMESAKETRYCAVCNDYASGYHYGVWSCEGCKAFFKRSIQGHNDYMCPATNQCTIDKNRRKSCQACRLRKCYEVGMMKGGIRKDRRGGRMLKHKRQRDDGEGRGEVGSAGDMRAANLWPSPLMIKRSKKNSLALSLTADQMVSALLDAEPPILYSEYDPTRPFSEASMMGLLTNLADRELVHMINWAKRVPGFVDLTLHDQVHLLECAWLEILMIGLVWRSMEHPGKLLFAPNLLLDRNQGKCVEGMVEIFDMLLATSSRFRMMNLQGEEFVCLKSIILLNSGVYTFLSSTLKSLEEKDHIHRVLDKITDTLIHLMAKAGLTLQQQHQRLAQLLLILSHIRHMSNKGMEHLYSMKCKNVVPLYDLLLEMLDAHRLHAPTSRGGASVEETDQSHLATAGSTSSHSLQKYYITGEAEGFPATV

[4] = biological target: T4, Estrogen receptor (Homo sapiens) (UniProt P03372); assay: Antiestrogenic effect at estrogen receptor in human MCF7 cells assessed as inhibition of E2-induced progesterone receptor mRNA expression at 1000 nM after 24 hrs by real time quantitative PCR; format: cell-based; set-up: scale not given: the % may be the effect or the level left
T4 sequence (whole entry): T3 sequence (P03372 whole entry)
Procedure, shortened: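 MCF-7 cells (10⁵/well) grown in MEM + 10% FBS at 37 °C, 5% CO₂, then preconditioned 72 h in charcoal-stripped FBS. Treated 24 h with 1 μM compound or vehicle (0.1% methanol) plus 10 nM E2 in MEM/10% charcoal-stripped FBS. PGR mRNA extracted after genomic DNA removal and quantified by qPCR (40 cycles, Ct). Reported as % of E2-alone expression (100%); 1 μM endoxifen as positive control.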

[5] = biological target: T5, Cytochrome P450 1A2 (Homo sapiens, UniProt P05177); assay: Inhibition of human recombinant CYP1A2 assessed as metabolism of 3-cyano-7-ethoxycoumarin after 30 mins by fluorescence assay; format: ADME
T5 sequence (P05177 whole entry): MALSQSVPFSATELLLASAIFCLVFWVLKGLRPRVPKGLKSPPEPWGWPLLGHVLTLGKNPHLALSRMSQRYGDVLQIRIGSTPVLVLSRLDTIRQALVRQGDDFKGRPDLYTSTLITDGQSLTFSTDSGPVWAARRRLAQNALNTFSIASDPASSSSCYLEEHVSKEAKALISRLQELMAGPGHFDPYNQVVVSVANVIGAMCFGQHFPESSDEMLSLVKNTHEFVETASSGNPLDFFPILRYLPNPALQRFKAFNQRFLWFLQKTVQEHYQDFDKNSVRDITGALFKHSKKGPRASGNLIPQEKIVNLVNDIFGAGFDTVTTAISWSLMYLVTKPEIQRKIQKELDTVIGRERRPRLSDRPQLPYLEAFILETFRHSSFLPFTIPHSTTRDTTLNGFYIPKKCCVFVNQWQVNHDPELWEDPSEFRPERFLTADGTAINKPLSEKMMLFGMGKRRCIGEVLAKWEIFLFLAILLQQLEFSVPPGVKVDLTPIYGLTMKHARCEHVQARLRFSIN

[6] = biological target: Cytochrome P450 3A5 (Homo sapiens, UniProt P20815); assay: Inhibition of human recombinant CYP3A5 assessed as metabolism of 7-benzyloxy-4-trifluoromethylcoumarin to HFC after 30 mins by fluorescence assay; format: ADME
Sequence of Cytochrome P450 3A5 (P20815 whole entry): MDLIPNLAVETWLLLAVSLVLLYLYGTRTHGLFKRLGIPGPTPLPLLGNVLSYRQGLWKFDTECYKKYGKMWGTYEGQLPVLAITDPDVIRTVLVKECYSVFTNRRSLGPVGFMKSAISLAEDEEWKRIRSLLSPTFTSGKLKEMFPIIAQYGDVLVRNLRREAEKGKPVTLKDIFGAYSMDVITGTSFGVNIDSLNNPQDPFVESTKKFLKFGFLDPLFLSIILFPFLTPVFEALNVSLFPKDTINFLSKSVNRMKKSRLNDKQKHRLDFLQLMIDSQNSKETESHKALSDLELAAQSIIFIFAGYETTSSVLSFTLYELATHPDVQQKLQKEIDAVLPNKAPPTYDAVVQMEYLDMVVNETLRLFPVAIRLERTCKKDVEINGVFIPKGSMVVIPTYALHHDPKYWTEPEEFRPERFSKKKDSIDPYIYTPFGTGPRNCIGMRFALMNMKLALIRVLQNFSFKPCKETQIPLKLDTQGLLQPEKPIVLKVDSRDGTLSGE

[7] = biological target: Cytochrome P450 3A4 (Homo sapiens, UniProt P08684); assay: Inhibition of human recombinant CYP3A4 assessed as metabolism of 7-benzyloxy-4-trifluoromethylcoumarin to HFC after 30 mins by fluorescence assay; format: ADME
Sequence of Cytochrome P450 3A4 (P08684 whole entry): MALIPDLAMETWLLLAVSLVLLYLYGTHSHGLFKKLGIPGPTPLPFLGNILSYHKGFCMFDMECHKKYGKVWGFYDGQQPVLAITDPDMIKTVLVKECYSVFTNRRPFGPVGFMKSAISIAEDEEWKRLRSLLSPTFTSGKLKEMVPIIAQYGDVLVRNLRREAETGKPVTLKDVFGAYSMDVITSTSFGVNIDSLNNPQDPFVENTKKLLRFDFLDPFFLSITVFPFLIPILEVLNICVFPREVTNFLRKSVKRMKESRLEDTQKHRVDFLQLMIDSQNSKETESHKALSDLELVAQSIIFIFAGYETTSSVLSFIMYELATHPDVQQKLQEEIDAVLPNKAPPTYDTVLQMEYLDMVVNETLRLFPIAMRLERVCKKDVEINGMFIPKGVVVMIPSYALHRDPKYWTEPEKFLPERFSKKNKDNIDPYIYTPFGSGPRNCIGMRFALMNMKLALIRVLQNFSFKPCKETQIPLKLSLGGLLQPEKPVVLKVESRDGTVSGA

[8] = biological target: Cytochrome P450 2D6 (Homo sapiens, UniProt P10635); assay: Inhibition of human recombinant CYP2D6 after 30 mins by fluorescence assay; format: ADME
Sequence of Cytochrome P450 2D6 (P10635 whole entry): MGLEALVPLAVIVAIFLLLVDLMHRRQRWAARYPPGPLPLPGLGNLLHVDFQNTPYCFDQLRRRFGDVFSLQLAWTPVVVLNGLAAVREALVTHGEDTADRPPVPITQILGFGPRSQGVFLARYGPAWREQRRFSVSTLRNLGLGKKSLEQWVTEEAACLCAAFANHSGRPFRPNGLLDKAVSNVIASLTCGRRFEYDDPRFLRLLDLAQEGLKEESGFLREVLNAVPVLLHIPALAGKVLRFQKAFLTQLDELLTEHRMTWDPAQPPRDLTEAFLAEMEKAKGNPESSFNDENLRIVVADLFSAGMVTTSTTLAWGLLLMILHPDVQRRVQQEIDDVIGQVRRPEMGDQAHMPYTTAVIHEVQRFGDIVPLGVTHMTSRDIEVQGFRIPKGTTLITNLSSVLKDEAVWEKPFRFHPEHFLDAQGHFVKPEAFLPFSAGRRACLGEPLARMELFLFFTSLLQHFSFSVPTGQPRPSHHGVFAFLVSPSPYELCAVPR

[9] = biological target: T6, Cytochrome P450 2A6 (Homo sapiens, UniProt P11509); assay: Inhibition of human recombinant CYP2A6 assessed as metabolism of coumarin to 7-hydroxycoumarin after 30 mins by fluorescence assay; format: ADME
T6 sequence (P11509 whole entry): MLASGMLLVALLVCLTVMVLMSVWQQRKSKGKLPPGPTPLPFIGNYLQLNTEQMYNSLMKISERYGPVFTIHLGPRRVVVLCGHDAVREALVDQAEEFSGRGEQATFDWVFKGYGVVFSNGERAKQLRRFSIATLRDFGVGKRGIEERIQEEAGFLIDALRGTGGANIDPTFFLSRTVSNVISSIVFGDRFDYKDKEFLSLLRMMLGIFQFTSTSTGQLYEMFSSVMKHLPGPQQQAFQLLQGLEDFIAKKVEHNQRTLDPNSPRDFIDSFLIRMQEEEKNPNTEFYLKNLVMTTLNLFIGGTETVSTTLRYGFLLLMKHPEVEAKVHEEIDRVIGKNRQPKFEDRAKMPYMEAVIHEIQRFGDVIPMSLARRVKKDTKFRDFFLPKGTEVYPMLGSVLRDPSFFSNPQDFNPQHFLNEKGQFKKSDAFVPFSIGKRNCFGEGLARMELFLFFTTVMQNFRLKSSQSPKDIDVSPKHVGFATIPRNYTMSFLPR

[10] = biological target: T4, Estrogen receptor (Homo sapiens); assay: Displacement of fluorescein-labeled ES2 from human recombinant ERalpha receptor at 100000 nM after 2 hrs by fluorescence polarization assay
Procedure, shortened: (§2)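 Same ES2 fluorescence polarization setup: 9 nM ES2 with 30 nM ER-α or 20 nM ER-β, in phosphate/BGG buffer, 2 h in the dark. Each compound tested at a single 100000 nM and reported as percent ER competition versus vehicle control. Compounds were E/Z isomer mixtures (mostly 1:1). Mean of at least three experiments.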

[11] = biological target: T1, Estrogen receptor beta; assay: Displacement of fluorescein-labeled ES2 from human recombinant ERbeta receptor at 100000 nM after 2 hrs by fluorescence polarization assay; procedure, shortened: as §2

T1 sequence (Q92731 whole entry): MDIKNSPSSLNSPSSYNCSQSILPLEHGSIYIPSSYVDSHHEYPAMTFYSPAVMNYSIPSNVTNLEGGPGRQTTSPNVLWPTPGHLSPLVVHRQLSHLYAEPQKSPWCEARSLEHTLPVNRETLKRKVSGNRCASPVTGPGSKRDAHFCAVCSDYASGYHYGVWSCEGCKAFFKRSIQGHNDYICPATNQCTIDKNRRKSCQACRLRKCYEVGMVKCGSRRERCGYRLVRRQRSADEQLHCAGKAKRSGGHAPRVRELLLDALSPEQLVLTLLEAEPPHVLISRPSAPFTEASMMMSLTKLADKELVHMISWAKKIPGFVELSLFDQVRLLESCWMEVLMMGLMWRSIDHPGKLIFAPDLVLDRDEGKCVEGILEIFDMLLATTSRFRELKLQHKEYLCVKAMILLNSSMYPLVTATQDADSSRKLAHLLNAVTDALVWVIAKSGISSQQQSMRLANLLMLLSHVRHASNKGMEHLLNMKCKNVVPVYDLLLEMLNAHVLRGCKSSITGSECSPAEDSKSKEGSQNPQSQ

Compound | pEC50 [1] | pIC50 [2] | pEC50 [3] | Activity [4] [%] | Activity [10] [%] | Activity [11] [%] | also measured
CCC(CC)=C(c1ccc(O)cc1)c1ccc(OCCN)cc1 | 6.69 | 5.88 | 6.56 | – | – | – | –
NCCOc1ccc(C(=C(c2ccccc2)c2ccccc2)c2ccc(O)cc2)cc1 | 6.32 | 5.71 | 6.19 | – | – | – | –
NCCOc1ccc(/C(=C(/Cn2cnnc2)c2ccccc2)c2ccc(O)cc2)cc1 | 7.32 | 6.15 | 7.25 | 47 | – | – | –
NCCOc1ccc(/C(=C(\Cn2cnnc2)c2ccccc2)c2ccc(O)cc2)cc1 | 7.24 | 6.16 | 6.75 | 44 | – | – | –
CC/C(=C(/c1ccc(O)cc1)c1ccc(OCCN)cc1)c1ccccc1 (mixture of isomers) | – | – | – | 32 | – | – | pIC50 [5]: 6.68; pIC50 [6]: 6.14; pKi [6]: 6.08; pIC50 [7]: 6.55; pKi [7]: 6.43; Ki [8]: Not Active; inhibition (INH) ([8]; human, recombinant enzyme, 0.5 h): Not Active; pIC50 [9]: 5.20; pKi [9]: 5.66
CC/C(=C(/c1ccc(O)cc1)c1ccc(OCCN)cc1)c1ccc(F)cc1 (mixture of isomers) | 7.31 | 5.99 | 7.06 | 42 | – | – | –
CC/C(=C(/c1ccccc1)c1ccc(OCCN)cc1)c1ccccc1 (mixture of isomers) | – | 6.04 | – | – | 0 | 0 | –
CC/C(=C(/c1ccc(N)cc1)c1ccc(OCCN)cc1)c1ccccc1 (mixture of isomers) | 6.74 | 7.27 | 6.56 | – | – | – | –
CC/C(=C(/c1ccc(N)cc1)c1ccc(OCCN)cc1)c1ccc(O)cc1 (mixture of isomers) | 7.30 | 7.32 | 6.84 | – | – | – | –
NCCOc1ccc(/C(=C/c2ccccc2)c2ccc(O)cc2)cc1 (mixture of isomers) | 7.71 | 5.20 | 5.98 | – | – | – | –
C/C(=C(/c1ccc(O)cc1)c1ccc(OCCN)cc1)c1ccccc1 (mixture of isomers) | 7.56 | 6.47 | 6.17 | – | – | – | –
NCCOc1ccc(/C(=C(\CCCl)c2ccccc2)c2ccc(O)cc2)cc1 (mixture of isomers) | 7.28 | 6.84 | 6.58 | – | – | – | –
CCC/C(=C(/c1ccc(O)cc1)c1ccc(OCCN)cc1)c1ccccc1 (mixture of isomers) | 7.44 | 6.58 | 6.42 | – | – | – | –
CC(C)/C(=C(/c1ccc(O)cc1)c1ccc(OCCN)cc1)c1ccccc1 (mixture of isomers) | – | 6.48 | – | – | 54 | 68 | –
N#CC/C(=C(/c1ccc(O)cc1)c1ccc(OCCN)cc1)c1ccccc1 (mixture of isomers) | – | 7.31 | – | – | 48 | 64 | –
NCCOc1ccc(/C(=C(\Cn2ccnc2)c2ccccc2)c2ccc(O)cc2)cc1 (mixture of isomers) | – | 7.77 | – | – | 59 | 74 | –
NCCOc1ccc(/C(=C(\Cn2cncn2)c2ccccc2)c2ccc(O)cc2)cc1 (mixture of isomers) | 6.28 | 6.76 | 6.54 | 47 | – | – | –
NCCOc1ccc(/C(=C2\CCc3ccccc32)c2ccc(O)cc2)cc1 (mixture of isomers) | 5.87 | 6.31 | 5.50 | – | – | – | –
CC/C(=C(/c1ccc(O)cc1)c1ccc(OCCO)cc1)c1ccccc1 (mixture of isomers) | – | 4.52 | – | – | 62 | 56 | –
CC/C(=C(/c1ccc(O)cc1)c1ccc(OCC(=O)O)cc1)c1ccccc1 (mixture of isomers) | – | 5.43 | – | – | 55 | 57 | –
CC/C(=C(/c1ccc(O)cc1)c1ccc(OCCBr)cc1)c1ccccc1 (mixture of isomers) | – | – | – | – | 60 | 60 | inhibition (INH) [2]: 20%
CC/C(=C(/c1ccc(O)cc1)c1ccc(OCCCl)cc1)c1ccccc1 (mixture of isomers) | – | – | – | – | 62 | 40 | inhibition (INH) [2]: 27%
CC/C(=C(/c1ccc(O)cc1)c1ccc(OCCCN)cc1)c1ccccc1 (mixture of isomers) | 7.67 | 5.91 | 7.67 | 33 | – | – | –
CC/C(=C(/c1ccc(O)cc1)c1ccc(CCCN)cc1)c1ccccc1 (mixture of isomers) | 7.88 | 5.13 | 7.57 | 16 | – | – | –
CC/C(=C(/c1ccc(O)cc1)c1ccc(CCCN)cc1)c1ccc(O)cc1 (mixture of isomers) | 6.53 | 6.31 | 5.72 | 6 | – | – | –
